Measurements from ChEMBL document CHEMBL4819043, “1,3-Benzodioxole-based fibrate derivatives as potential hypolipidemic and hepatoprotective agents” (2021).
One block for each compound: values may come before it. Active and inactive are the calls of the source. The calls are words filed in the database; no cut-off is given here.

Key:
Mus musculus [1] = experiment: Hypolipidemic activity in KM mouse model of Triton WR 1339-induced hyperlipidemia assessed as reduction in serum TG level at 0.362 mmol/Kg, IG administered for 1 week and measured on day 7; type: functional, organism-based; conditions: time 1.0 weeks
Mus musculus [2] = experiment: Hypolipidemic activity in KM mouse model of Triton WR 1339-induced hyperlipidemia assessed as reduction in serum TC level at 0.362 mmol/Kg, IG administered for 1 week and measured on day 7; type: functional, organism-based; conditions: time 1.0 weeks
Mus musculus [3] = experiment: Hypolipidemic activity in KM mouse model of Triton WR 1339-induced hyperlipidemia assessed as reduction in serum MDA level at 0.362 mmol/Kg, IG administered for 1 week and measured on day 7; type: functional, organism-based; conditions: time 1.0 weeks
Mus musculus [4] = experiment: Hypolipidemic activity in mouse model of HFD-induced hyperlipidemia assessed as reduction in serum TG level at 13 mg/kg, IG; type: functional, organism-based
In short: (§1)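 Mice with high-fat-diet-induced hyperlipidemia, given 67 or 13 mg/kg intragastrically. Serum was assayed for TC, TG, HDL-C and LDL-C, for SOD, GSH-PX and MDA, for IL-6 and TNF-α, and for AST and ALT. Values were compared with the model group. n = 12 per group; mean ± SEM.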

Mus musculus [5] = experiment: Hypolipidemic activity in mouse model of HFD-induced hyperlipidemia assessed as reduction in serum LDL-C level at 13 mg/kg, IG; type: functional, organism-based; in short: as §1
Mus musculus [6] = experiment: Hypolipidemic activity in mouse model of HFD-induced hyperlipidemia assessed as reduction in serum TC level at 13 mg/kg, IG; type: functional, organism-based; in short: as §1
Mus musculus [7] = experiment: Antioxidant activity in mouse model of HFD-induced hyperlipidemia assessed as increase in GSH-PX level at 13 mg/kg, IG; type: functional, organism-based; in short: as §1
Mus musculus [8] = experiment: Antioxidant activity in mouse model of HFD-induced hyperlipidemia assessed as decrease in MDA level at 13 mg/kg, IG; type: functional, organism-based; in short: as §1
Mus musculus [9] = experiment: Hepatoprotective activity against mouse model of HFD-induced hyperlipidemia assessed as decrease in AST level at 13 mg/kg, IG; type: functional, organism-based; in short: as §1
Mus musculus [10] = experiment: Hepatoprotective activity against mouse model of HFD-induced hyperlipidemia assessed as decrease in ALT level at 13 mg/kg, IG; type: functional, organism-based; in short: as §1
Mus musculus [11] = experiment: Hypolipidemic activity in mouse model of HFD-induced hyperlipidemia assessed as reduction in number of lipid droplets in liver at 13 mg/kg, IG by oil red-O staining based assay; type: functional, organism-based
In short: (§2)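 Livers from mice with high-fat-diet-induced hyperlipidemia, dosed intragastrically at 67 or 13 mg/kg. Liver sections were stained for lipid (oil red O; Sudan III with hematoxylin, 100×), and relative hepatic lipid accumulation was quantified. Mean of six independent experiments ± SEM, compared with the model group.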

Mus musculus [12] = experiment: Upregulation of PPAR-alpha expression in mouse model of HFD-induced hyperlipidemia at 13 mg/kg, IG by Western blot analysis; type: functional, organism-based
In short: (§3)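 Hepatic PPAR-α expression measured in liver tissue of mice with high-fat-diet-induced hyperlipidemia, dosed intragastrically at 67 or 13 mg/kg. Compared with the model group. n = 6; mean ± SEM.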

Mus musculus [13] = experiment: Hypolipidemic activity in mouse model of HFD-induced hyperlipidemia assessed as increase in serum HDL-C level at 13 mg/kg, IG relative to control; type: functional; in short: as §1
Mus musculus [14] = experiment: Hypolipidemic activity in KM mouse model of Triton WR 1339-induced hyperlipidemia assessed as reduction in serum TG level at 0.121 mmol/Kg, IG administered for 1 week and measured on day 7 relative to control; type: functional; design: scale not given: the % may be the effect or the level left; conditions: time 1 weeks
Mus musculus [15] = experiment: Hypolipidemic activity in KM mouse model of Triton WR 1339-induced hyperlipidemia assessed as reduction in serum TG level at 0.362 mmol/Kg, IG administered for 1 week and measured on day 7 relative to control; type: functional; design: scale not given: the % may be the effect or the level left; conditions: time 1 weeks
Mus musculus [16] = experiment: Hypolipidemic activity in KM mouse model of Triton WR 1339-induced hyperlipidemia assessed as reduction in serum TG level at 1.086 mmol/Kg, IG administered for 1 week and measured on day 7 relative to control; type: functional; design: scale not given: the % may be the effect or the level left; conditions: time 1 weeks
Mus musculus [17] = experiment: Hypolipidemic activity in KM mouse model of Triton WR 1339-induced hyperlipidemia assessed as reduction in serum TC level at 0.121 mmol/Kg, IG administered for 1 week and measured on day 7 relative to control; type: functional; design: scale not given: the % may be the effect or the level left; conditions: time 1 weeks
Mus musculus [18] = experiment: Hypolipidemic activity in KM mouse model of Triton WR 1339-induced hyperlipidemia assessed as reduction in serum TC level at 0.362 mmol/Kg, IG administered for 1 week and measured on day 7 relative to control; type: functional; design: scale not given: the % may be the effect or the level left; conditions: time 1 weeks
Mus musculus [19] = experiment: Hypolipidemic activity in KM mouse model of Triton WR 1339-induced hyperlipidemia assessed as reduction in serum TC level at 1.086 mmol/Kg, IG administered for 1 week and measured on day 7 relative to control; type: functional; design: scale not given: the % may be the effect or the level left; conditions: time 1 weeks
Mus musculus [20] = experiment: Hypolipidemic activity in KM mouse model of Triton WR 1339-induced hyperlipidemia assessed as reduction in serum TG level administered IG for 1 week and measured on day 7; type: functional, organism-based; conditions: time 1.0 weeks
Mus musculus [21] = experiment: Hypolipidemic activity in KM mouse model of Triton WR 1339-induced hyperlipidemia assessed as reduction in serum TC level administered IG for 1 week and measured on day 7 relative to control; type: functional, organism-based; conditions: time 1.0 weeks
Mus musculus [22] = experiment: Hypolipidemic activity in mouse model of HFD-induced hyperlipidemia assessed as reduction in serum TG level at 67 mg/kg, IG; type: functional, organism-based; in short: as §1
Mus musculus [23] = experiment: Hypolipidemic activity in mouse model of HFD-induced hyperlipidemia assessed as reduction in serum LDL-C level at 67 mg/kg, IG; type: functional, organism-based; in short: as §1
Mus musculus [24] = experiment: Hypolipidemic activity in mouse model of HFD-induced hyperlipidemia assessed as reduction in serum TC level at 67 mg/kg, IG; type: functional, organism-based; in short: as §1
Mus musculus [25] = experiment: Antioxidant activity in mouse model of HFD-induced hyperlipidemia assessed as increase in SOD level at 67 mg/kg, IG; type: functional, organism-based; in short: as §1
Mus musculus [26] = experiment: Antioxidant activity in mouse model of HFD-induced hyperlipidemia assessed as increase in GSH-PX level at 67 mg/kg, IG; type: functional, organism-based; in short: as §1
Mus musculus [27] = experiment: Antioxidant activity in mouse model of HFD-induced hyperlipidemia assessed as decrease in MDA level at 67 mg/kg, IG; type: functional, organism-based; in short: as §1
Mus musculus [28] = experiment: Antiinflammatory activity against mouse model of HFD-induced hyperlipidemia assessed as decrease in TNF-alpha level at 67 mg/kg, IG; type: functional, organism-based; in short: as §1
Mus musculus [29] = experiment: Antiinflammatory activity against mouse model of HFD-induced hyperlipidemia assessed as decrease in IL-6 level at 67 mg/kg, IG; type: functional, organism-based; in short: as §1
Mus musculus [30] = experiment: Hepatoprotective activity against mouse model of HFD-induced hyperlipidemia assessed as decrease in AST level at 67 mg/kg, IG; type: functional, organism-based; in short: as §1
Mus musculus [31] = experiment: Hepatoprotective activity against mouse model of HFD-induced hyperlipidemia assessed as decrease in ALT level at 67 mg/kg, IG; type: functional, organism-based; in short: as §1
Mus musculus [32] = experiment: Hypolipidemic activity in mouse model of HFD-induced hyperlipidemia assessed as reduction in number of lipid droplets in liver at 67 mg/kg, IG by oil red-O staining based assay; type: functional, organism-based; in short: as §2
Mus musculus [33] = experiment: Upregulation of PPAR-alpha expression in mouse model of HFD-induced hyperlipidemia at 67 mg/kg, IG by Western blot analysis; type: functional, organism-based; in short: as §3
Mus musculus [34] = experiment: Hypolipidemic activity in mouse model of HFD-induced hyperlipidemia assessed as increase in serum HDL-C level at 67 mg/kg, IG relative to control; type: functional; in short: as §1

SMILES: O=C(COc1ccc2c(c1)OCO2)Oc1ccc2c(c1)OCO2
Activity (Mus musculus [1]): Active | Activity (Mus musculus [2]): Active

SMILES: O=C(CCCOc1ccc2c(c1)OCO2)Oc1ccc2c(c1)OCO2
Activity (Mus musculus [1]): Active | Activity (Mus musculus [2]): Active

SMILES: O=C(CCCCOc1ccc2c(c1)OCO2)Oc1ccc2c(c1)OCO2
Activity (Mus musculus [1]): Active | Activity (Mus musculus [2]): Active | Activity (Mus musculus [3]): Active

SMILES: CC(C)OC(=O)C(C)(C)Oc1ccc(C(=O)c2ccc(Cl)cc2)cc1 [FENOFIBRATE]
Activity (Mus musculus [4]): Active | Activity (Mus musculus [5]): Active | Activity (Mus musculus [6]): inactive | Activity (Mus musculus [7]): Active | Activity (Mus musculus [8]): inactive | Activity (Mus musculus [9]): inactive | Activity (Mus musculus [10]): inactive | Activity (Mus musculus [11]): Active | Activity (Mus musculus [12]): Active | Activity (Mus musculus [13]): 20%

SMILES: O=C(O)COc1ccc2c(c1)OCO2
Activity (Mus musculus [1]): Active

Continued, in another order:

Activity (Mus musculus [1]): Active | Activity (Mus musculus [2]): Active
SMILES: O=C(O)CCCCOc1ccc2c(c1)OCO2

Activity (Mus musculus [2]): Active
SMILES: CCOC(=O)CCCCOc1ccc2c(c1)OCO2

Activity (Mus musculus [1]): Active | Activity (Mus musculus [2]): Active
SMILES: CCOC(=O)CCCCCOc1ccc2c(c1)OCO2

Activity (Mus musculus [1]): Active | Activity (Mus musculus [2]): Active | Activity (Mus musculus [3]): Active | Activity (Mus musculus [20]): Dose-Dependent Effect | Activity (Mus musculus [21]): Dose-Dependent Effect
SMILES: O=C(CCCCCOc1ccc2c(c1)OCO2)Oc1ccc2c(c1)OCO2
Activity (Mus musculus [14]): 10.4% | Activity (Mus musculus [15]): 68.8% | Activity (Mus musculus [16]): 74.1% | Activity (Mus musculus [17]): 14.3% | Activity (Mus musculus [18]): 67.3% | Activity (Mus musculus [19]): 70.1% | Activity (Mus musculus [22]): Active | Activity (Mus musculus [23]): Active | Activity (Mus musculus [24]): Active | Activity (Mus musculus [25]): Active | Activity (Mus musculus [26]): Active | Activity (Mus musculus [27]): Active | Activity (Mus musculus [28]): Active | Activity (Mus musculus [29]): Active | Activity (Mus musculus [30]): Active | Activity (Mus musculus [31]): Active | Activity (Mus musculus [32]): Active | Activity (Mus musculus [33]): Active | Activity (Mus musculus [34]): 15%

Activity (Mus musculus [1]): Active | Activity (Mus musculus [2]): Active
SMILES: O=C(O)CCCCCOc1ccc2c(c1)OCO2

Activity (Mus musculus [1]): Active | Activity (Mus musculus [2]): Active
SMILES: CCOC(=O)CCCOc1ccc2c(c1)OCO2

Activity (Mus musculus [2]): Active
SMILES: CCOC(=O)COc1ccc2c(c1)OCO2
